Test results taken from ChEMBL document CHEMBL3352584, “Novel DNA gyrase inhibiting spiropyrimidinetriones with a benzisoxazole scaffold: SAR and in vivo characterization” (J Med Chem, 2014).
In brackets after ≈: the same amount, converted by molar mass.

Columns and labels:
Staphylococcus aureus [1] = test: Antimicrobial activity against methicillin-sensitive Staphylococcus aureus by broth microdilution method in presence of 50% human serum; assay type: functional
Summary of the method: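 CLSI broth microdilution against methicillin-sensitive S. aureus, run with 50% human serum added to the medium to reflect plasma protein binding. Values under 12.5 μM are averages of three or more replicates.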

Rattus norvegicus = test: Toxicity in Wistar Hannover rat at 250 to 500 mg/kg, po administered once daily for 14 days; assay type: organism-based; set-up: dose 250-500 mg/kg, route oral; details: in vivo, 336 h
Summary of the method: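 Repeat-dose oral study in Wistar Hannover rats, three males and three females per group, dosed once daily for 14 days at 0, 250, 500 or 750 mg/kg/day and necropsied on day 15. Endpoints were clinical signs, body weight, food intake, temperature, hematology, plasma chemistry, toxicokinetics, and gross and microscopic pathology.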

[2] = Solubility of the compound; assay type: physicochemical
Staphylococcus aureus [3] = test: Inhibition of DNA synthesis in methicillin-sensitive Staphylococcus aureus by [3H]-thymidine incorporation assay; assay type: functional, organism-based
[4] = Bioavailability in rat at 3 mg/kg, iv or at 10 mg/kg, po by LC-MS/MS method; assay type: ADME, organism-based; details: in vivo
Summary of the method: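 Male mice (CD-1) or male Wistar Hannover rats, three per experiment, given a 15 min iv infusion at 3 mg/kg or oral dosing at 10 mg/kg. Vehicle was DMA:TEG:saline 40/40/20 for mice and meglumine/cyclodextrin for rats. Serial jugular blood was taken over 0–24 h, plasma analysed by LC-MS/MS, and a noncompartmental analysis used. Mean values are given.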

Staphylococcus aureus [5] = test: Antimicrobial activity against methicillin-sensitive Staphylococcus aureus ARC516 infected in immunocompetant mouse assessed as reduction in CFU at AUC of 70 ug.hr/mL compound administered as single ip dose starting 2 hrs after infection relative to untreated control; assay type: functional
Summary of the method: (§1)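 CD-1 mouse thighs were infected with mid-log S. aureus ARC516 at a target inoculum of 5 × 10⁵ CFU. Groups of five received IP compound in DMA:TEG:saline 40/40/20%, starting 2 h post-infection; a vehicle group served as control. Mice were killed 24 h after treatment start, and thigh homogenates were plated on tryptic soy agar (37 °C, overnight) for CFU/g. Free exposure was corrected for mouse plasma protein binding.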

Staphylococcus aureus [6] = test: Antimicrobial activity against methicillin-sensitive Staphylococcus aureus ARC516 infected in immunocompetant mouse assessed as reduction in CFU at free AUC of 13 ug.hr/mL compound administered as single ip dose starting 2 hrs after infection relative to untreated control; assay type: functional; summary of the method: as §1
Streptococcus pyogenes = test: Antimicrobial activity against Streptococcus pyogenes by broth microdilution method; assay type: functional
Summary of the method: (§2)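 Broth microdilution following CLSI guidelines. Values under 12.5 μM are averages of three or more replicates.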

Staphylococcus aureus [7] = test: Antimicrobial activity against methicillin-sensitive Staphylococcus aureus ARC516 infected in immunosupressed mouse administered as single ip dose starting 2 hrs after infection; assay type: functional, organism-based
Staphylococcus aureus [8] = test: Antimicrobial activity against Staphylococcus aureus 2792 harboring wild-type GyrA and GyrB R144A mutant by broth microdilution method; assay type: functional
Haemophilus influenzae = test: Antimicrobial activity against Haemophilus influenzae by broth microdilution method; assay type: functional; summary of the method: as §2

Cc1noc2c(F)c3c(cc12)CC1(C(=O)NC(=O)NC1=O)[C@H]1[C@H](C)O[C@H](C)CN31
MIC (Staphylococcus aureus [1]): 3.1 µM
Activity (Rattus norvegicus): Non-toxic
solubility [2]: > 1000 µM
IC50 (Staphylococcus aureus [3]): 0.06 µg/mL (≈ 0.149 µM)
bioavailability [4]: 71%
fold change (FC) (Staphylococcus aureus [5]): 3
fold change (FC) (Staphylococcus aureus [6]): 3
MIC (Streptococcus pyogenes): 6.2 µM (≈ 2.49 µg/mL)
Activity (Staphylococcus aureus [7]): Dose-dependent effect
MIC (Staphylococcus aureus [8]): 0.5 µg/mL (≈ 1.24 µM)
MIC (Haemophilus influenzae): 1 µM (≈ 0.402 µg/mL)
